Columns and labels:
[1] = system: A549; assay: Cytotoxicity against human A549 cells after 72 hrs by SRB assay; assay type: functional, cell-based; details: A549, 72 h
How it was run: (§1)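 Ditartrate salts tested. ATCC A549 or HeLa cells seeded at 6000 cells/well and attached overnight, then treated in triplicate with graded concentrations, 37 °C, 72 h. Fixed with 10% TCA at 4 °C for 60 min, stained with 0.4% SRB, bound dye dissolved in Tris, A515 read. IC50 by Logit method, mean of three independent tests.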

[2] = system: HeLa; assay: Cytotoxicity against human HeLa cells after 72 hrs by SRB assay; assay type: functional, cell-based; how it was run: as §1
[3] = system: Mus musculus; assay: Effect on Body weight in nude BALB/c mouse bearing A549 cell xenografts at 1.5 mg/kg, iv; assay type: functional
How it was run: (§2)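 Female 7-week-old SPF BALB/cA-nude mice (18-22 g), 2.5 × 10^6 A549 cells implanted s.c. in axilla. Dosing at tumor volume 100-300 mm3, single i.v. dose on day 1. Tumor volume and body weight measured three times a week. Relative tumor volume and body weight reported initial/end. Groups of 6 treated, 12 controls. Means ± SD.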

[4] = system: Mus musculus; assay: Effect on Body weight in nude BALB/c mouse bearing A549 cell xenografts at 3 mg/kg, iv; assay type: functional; how it was run: as §2
[5] = system: Mus musculus; assay: Effect on Body weight in nude BALB/c mouse bearing A549 cell xenografts at 6 mg/kg, iv; assay type: functional; how it was run: as §2
[6] = system: A549; assay: Antitumor activity in nude BALB/c mouse bearing A549 cell xenografts assessed as relative tumor volume at 1.5 mg/kg, iv; assay type: functional, Homo sapiens; how it was run: as §2
[7] = system: A549; assay: Antitumor activity in nude BALB/c mouse bearing A549 cell xenografts assessed as relative tumor volume at 3 mg/kg, iv; assay type: functional, Homo sapiens; how it was run: as §2
[8] = system: A549; assay: Antitumor activity in nude BALB/c mouse bearing A549 cell xenografts assessed as relative tumor volume at 6 mg/kg, iv; assay type: functional, Homo sapiens; how it was run: as §2
[9] = system: A549; assay: Antitumor activity in nude BALB/c mouse bearing A549 cell xenografts assessed as tumor growth inhibition at 1.5 mg/kg, iv after 12 days; assay type: functional, Homo sapiens; details: A549, 288 h
How it was run: (§3)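 A549 s.c. axillary xenografts (2.5 × 10^6 cells) in female 7-week-old SPF BALB/cA-nude mice. Single i.v. dose on day 1 once tumors reached 100-300 mm3. Inhibition = (control mean relative tumor volume − treated)/control × 100%, on day 12 after dosing. Groups of 6, controls 12. Significance by Student's t test.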

[10] = system: A549; assay: Antitumor activity in nude BALB/c mouse bearing A549 cell xenografts assessed as tumor growth inhibition at 3 mg/kg, iv after 12 days; assay type: functional, Homo sapiens; details: A549, 288 h; how it was run: as §3
[11] = system: A549; assay: Antitumor activity in nude BALB/c mouse bearing A549 cell xenografts assessed as tumor growth inhibition at 6 mg/kg, iv after 12 days; assay type: functional, Homo sapiens; details: A549, 288 h; how it was run: as §3
[12] = system: Mus musculus; assay: Effect on Body weight in nude BALB/c mouse bearing A549 cell xenografts at 10 mg/kg, iv; assay type: functional
How it was run: (§4)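 Female 7-week-old SPF BALB/cA nude mice (18-22 g) received 2.5 × 10^6 A549 cells subcutaneously in the axilla. Once tumors reached 100-300 mm3, they were dosed iv at 10 mg/kg on days 1 and 4 (6 mice; 12 controls). Tumor volume and body weight were measured three times weekly. Inhibition was computed from mean relative tumor volume versus control on day 12 after dosing. Means ± SD, Student's t test.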

[13] = system: A549; assay: Antitumor activity in nude BALB/c mouse bearing A549 cell xenografts assessed as relative tumor volume at 10 mg/kg, iv; assay type: functional, Homo sapiens; how it was run: as §4
[14] = system: A549; assay: Antitumor activity in nude BALB/c mouse bearing A549 cell xenografts assessed as tumor growth inhibition at 10 mg/kg, iv after 12 days; assay type: functional, Homo sapiens; details: A549, 288 h; how it was run: as §4

Structure (SMILES) | IC50 [1] [nM] | IC50 [2] [nM] | further results
CCC1=C[C@@H]2CN(CCc3c([nH]c4ccccc34)[C@@](C(=O)OC)(c3cc4c(cc3OC)N(C)[C@H]3[C@](O)(CNC(=O)OC5CCCC5)[C@H](OC(C)=O)[C@]5(CC)C=CCN6CC[C@]43[C@@H]65)C2)C1 | 177 | 132 | –
CCC1=C[C@@H]2CN(CCc3c([nH]c4ccccc34)[C@@](C(=O)OC)(c3cc4c(cc3OC)N(C)[C@H]3[C@](O)(CNC(=O)OCc5ccc([N+](=O)[O-])cc5)[C@H](OC(C)=O)[C@]5(CC)C=CCN6CC[C@]43[C@@H]65)C2)C1 | 38 | 10 | –
CCC1=C[C@@H]2CN(CCc3c([nH]c4ccccc34)[C@@](C(=O)OC)(c3cc4c(cc3OC)N(C)[C@H]3[C@](O)(CNC(=O)Oc5ccccc5OC)[C@H](OC(C)=O)[C@]5(CC)C=CCN6CC[C@]43[C@@H]65)C2)C1 | 609 | 148 | –
CCC1=C[C@@H]2CN(CCc3c([nH]c4ccccc34)[C@@](C(=O)OC)(c3cc4c(cc3OC)N(C)[C@H]3[C@](O)(CNC(=O)OCc5ccccc5)[C@H](OC(C)=O)[C@]5(CC)C=CCN6CC[C@]43[C@@H]65)C2)C1 | 57 | 54 | –
CCC1=C[C@@H]2CN(CCc3c([nH]c4ccccc34)[C@@](C(=O)OC)(c3cc4c(cc3OC)N(C)[C@H]3[C@](O)(CNC(=O)OCc5cccc(Cl)c5)[C@H](OC(C)=O)[C@]5(CC)C=CCN6CC[C@]43[C@@H]65)C2)C1 | 203 | 39 | –
CCC1=C[C@@H]2CN(CCc3c([nH]c4ccccc34)[C@@](C(=O)OC)(c3cc4c(cc3OC)N(C)[C@H]3[C@](O)(CNC(=O)OCc5ccc(Cl)cc5)[C@H](OC(C)=O)[C@]5(CC)C=CCN6CC[C@]43[C@@H]65)C2)C1 | 89 | 6 | –
CCC1=C[C@@H]2CN(CCc3c([nH]c4ccccc34)[C@@](C(=O)OC)(c3cc4c(cc3OC)N(C)[C@H]3[C@](O)(CNC(=O)OC)[C@H](OC(C)=O)[C@]5(CC)C=CCN6CC[C@]43[C@@H]65)C2)C1 | 38 | 9 | Activity [3]: 21.3 g; Activity [4]: 20.4 g; Activity [5]: 18.8 g; Activity [6]: 8.18; Activity [7]: 6.96; Activity [8]: 3.48; inhibition in vivo at 1.5 mg/kg [9]: 26%; inhibition in vivo at 3 mg/kg [10]: 37.1%; inhibition in vivo at 6 mg/kg [11]: 68.5%
CCC1=C[C@@H]2CN(CCc3c([nH]c4ccccc34)[C@@](C(=O)OC)(c3cc4c(cc3OC)N(C)[C@H]3[C@](O)(CNC(=O)OCC5CC5)[C@H](OC(C)=O)[C@]5(CC)C=CCN6CC[C@]43[C@@H]65)C2)C1 | 61 | 13 | –
CCC1=C[C@@H]2CN(CCc3c([nH]c4ccccc34)[C@@](C(=O)OC)(c3cc4c(cc3OC)N(C)[C@H]3[C@](O)(CNC(=O)Oc5ccc(OC)cc5)[C@H](OC(C)=O)[C@]5(CC)C=CCN6CC[C@]43[C@@H]65)C2)C1 | 365 | 49 | –
CCC1=C[C@@H]2CN(CCc3c([nH]c4ccccc34)[C@@](C(=O)OC)(c3cc4c(cc3OC)N(C)[C@H]3[C@](O)(CNC(=O)OC5CCCCC5)[C@H](OC(C)=O)[C@]5(CC)C=CCN6CC[C@]43[C@@H]65)C2)C1 | 381 | 250 | –
CCC1=C[C@@H]2CN(CCc3c([nH]c4ccccc34)[C@@](C(=O)OC)(c3cc4c(cc3OC)N(C)[C@H]3[C@](O)(CNC(=O)OCc5ccc6c(c5)OCO6)[C@H](OC(C)=O)[C@]5(CC)C=CCN6CC[C@]43[C@@H]65)C2)C1 | 75 | 17 | –
CCC1=C[C@@H]2CN(CCc3c([nH]c4ccccc34)[C@@](C(=O)OC)(c3cc4c(cc3OC)N(C)[C@H]3[C@](O)(CNC(=O)OCc5ccccc5OC)[C@H](OC(C)=O)[C@]5(CC)C=CCN6CC[C@]43[C@@H]65)C2)C1 | 200 | 69 | –
CCC1=C[C@@H]2CN(CCc3c([nH]c4ccccc34)[C@@](C(=O)OC)(c3cc4c(cc3OC)N(C)[C@H]3[C@](O)(CNC(=O)OCc5ccccc5[N+](=O)[O-])[C@H](OC(C)=O)[C@]5(CC)C=CCN6CC[C@]43[C@@H]65)C2)C1 | 61 | 66 | –
CCC1=C[C@@H]2CN(CCc3c([nH]c4ccccc34)[C@@](C(=O)OC)(c3cc4c(cc3OC)N(C)[C@H]3[C@](O)(CNC(=O)OCCBr)[C@H](OC(C)=O)[C@]5(CC)C=CCN6CC[C@]43[C@@H]65)C2)C1 | 131 | 30 | –
CCC1=C[C@@H]2CN(CCc3c([nH]c4ccccc34)[C@@](C(=O)OC)(c3cc4c(cc3OC)N(C)[C@H]3[C@](O)(CNC(=O)OCc5ccc(OC)cc5)[C@H](OC(C)=O)[C@]5(CC)C=CCN6CC[C@]43[C@@H]65)C2)C1 | 67 | 8 | –
CCC1=C[C@@H]2CN(CCc3c([nH]c4ccccc34)[C@@](C(=O)OC)(c3cc4c(cc3OC)N(C)[C@H]3[C@](O)(CNC(=O)OC5CCC5)[C@H](OC(C)=O)[C@]5(CC)C=CCN6CC[C@]43[C@@H]65)C2)C1 | 121 | 23 | –
CCC1=C[C@@H]2CN(CCc3c([nH]c4ccccc34)[C@@](C(=O)OC)(c3cc4c(cc3OC)N(C)[C@H]3[C@](O)(CNC(=O)OC(C)C)[C@H](OC(C)=O)[C@]5(CC)C=CCN6CC[C@]43[C@@H]65)C2)C1 | 162 | 27 | –
CCC1=C[C@@H]2CN(C1)Cc1c([nH]c3ccccc13)[C@@](C(=O)OC)(c1cc3c(cc1OC)N(C)[C@H]1[C@@](O)(C(=O)OC)[C@H](OC(C)=O)[C@]4(CC)C=CCN5CC[C@]31[C@@H]54)C2 [VINORELBINE] | 49 | 26 | Activity [12]: 16.4 g; Activity [13]: 2.66; inhibition in vivo at 10 mg/kg [14]: 75.9%
CCC1=C[C@@H]2CN(CCc3c([nH]c4ccccc34)[C@@](C(=O)OC)(c3cc4c(cc3OC)N(C)[C@H]3[C@](O)(CNC(=O)OCCOC)[C@H](OC(C)=O)[C@]5(CC)C=CCN6CC[C@]43[C@@H]65)C2)C1 | 65 | 14 | –
CCC1=C[C@@H]2CN(CCc3c([nH]c4ccccc34)[C@@](C(=O)OC)(c3cc4c(cc3OC)N(C)[C@H]3[C@](O)(CNC(=O)OCC(C)C)[C@H](OC(C)=O)[C@]5(CC)C=CCN6CC[C@]43[C@@H]65)C2)C1 | 66 | 67 | –
CCC1=C[C@@H]2CN(CCc3c([nH]c4ccccc34)[C@@](C(=O)OC)(c3cc4c(cc3OC)N(C)[C@H]3[C@](O)(CNC(=O)OC(C)(C)C)[C@H](OC(C)=O)[C@]5(CC)C=CCN6CC[C@]43[C@@H]65)C2)C1 | 604 | 96 | –
CCC1=C[C@@H]2CN(CCc3c([nH]c4ccccc34)[C@@](C(=O)OC)(c3cc4c(cc3OC)N(C)[C@H]3[C@](O)(CNC(=O)Oc5ccccc5)[C@H](OC(C)=O)[C@]5(CC)C=CCN6CC[C@]43[C@@H]65)C2)C1 | 110 | 199 | –
CCOC(=O)NC[C@]1(O)[C@H](OC(C)=O)[C@]2(CC)C=CCN3CC[C@@]4(c5cc([C@@]6(C(=O)OC)C[C@@H]7C=C(CC)CN(CCc8c6[nH]c6ccccc86)C7)c(OC)cc5N(C)[C@@H]14)[C@@H]32 | 51 | 16 | –
CCCCCOC(=O)NC[C@]1(O)[C@H](OC(C)=O)[C@]2(CC)C=CCN3CC[C@@]4(c5cc([C@@]6(C(=O)OC)C[C@@H]7C=C(CC)CN(CCc8c6[nH]c6ccccc86)C7)c(OC)cc5N(C)[C@@H]14)[C@@H]32 | 426 | 184 | –

Reference: ChEMBL document CHEMBL1143718, “Synthesis and structure-activity relationships study of novel anti-tumor carbamate anhydrovinblastine analogues” (Bioorg Med Chem, 2007)
